Experiment [1] in a line: Upregulation of ECM1 protein levels in human BxPC-3 cells incubated for 16 hrs by proteomic analysis. The format is functional. In short, it runs like this: (§1)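 BxPC-3 cells exposed 16 h in triplicate (control, PROTAC) or duplicate (other arms); lysed in RIPA at 4 °C, 75 μg protein per sample. Reduced with DTT (1 h, 55 °C), alkylated with 2-chloroacetamide, acetone-precipitated, trypsin-digested overnight at 37 °C, TMT 10plex labelled, relative quantitation by LC-tandem MS.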

A short description of experiment [2]: Upregulation of ABCB6 protein levels in human BxPC-3 cells incubated for 16 hrs by proteomic analysis. It counts as functional. In short, it runs like this:
as §1

Experiment [3] addresses Protein cereblon/Anamorsin (Homo sapiens) (UniProt Q96SW2+Q6FI81). The experiment in a line: Protac activity at CRBN/CIAPIN1 in human BxPC-3 cells assessed as CIAPIN1 degradation incubated for 16 hrs by proteomic analysis. It counts as cell-based. In short, it runs like this:
(§2)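 TMT 10plex proteomics. […] Samples (75 μg) were reduced with DTT, alkylated with 2-chloroacetamide, acetone-precipitated, trypsin-digested overnight at 37 °C and TMT-labeled for LC-MS/MS relative quantitation.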

Experiment [4] in a line: Upregulation of IL1RL1 protein levels in human BxPC-3 cells incubated for 16 hrs by proteomic analysis. It counts as functional. In short, it runs like this: as §1
Experiment [5] is described as follows: Upregulation of ZNF430 protein levels human BxPC-3 cells incubated for 16 hrs by proteomic analysis. The format is functional. In short, it runs like this: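 BxPC-3 cells exposed to compound (2 μM) or DMSO control for 16 h, then lysed in RIPA buffer at 4 °C. Protein quantified by BCA; 75 μg per sample. TMT 10plex labeling: DTT reduction (1 h, 55 °C), 2-chloroacetamide alkylation (30 min, RT), acetone precipitation, overnight trypsin digestion at 37 °C, then LC-tandem MS relative quantitation. Control and treated samples run in triplicate.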

Experiment [6] in a line: Upregulation of SYNC protein levels in human BxPC-3 cells incubated for 16 hrs by proteomic analysis. It counts as functional. In short, it runs like this:
as §1

The target of experiment [7] is Protein cereblon/DNA polymerase delta subunit 4 (Homo sapiens) (UniProt Q9HCU8+Q96SW2). Description: Protac activity at CRBN/POLD4 in human BxPC-3 cells assessed as POLD4 degradation incubated for 16 hrs by proteomic analysis. The format is cell-based. In short, it runs like this: as §2
Chain of Protein cereblon/DNA polymerase delta subunit 4 (Homo sapiens) (Q96SW2 whole entry, looked up): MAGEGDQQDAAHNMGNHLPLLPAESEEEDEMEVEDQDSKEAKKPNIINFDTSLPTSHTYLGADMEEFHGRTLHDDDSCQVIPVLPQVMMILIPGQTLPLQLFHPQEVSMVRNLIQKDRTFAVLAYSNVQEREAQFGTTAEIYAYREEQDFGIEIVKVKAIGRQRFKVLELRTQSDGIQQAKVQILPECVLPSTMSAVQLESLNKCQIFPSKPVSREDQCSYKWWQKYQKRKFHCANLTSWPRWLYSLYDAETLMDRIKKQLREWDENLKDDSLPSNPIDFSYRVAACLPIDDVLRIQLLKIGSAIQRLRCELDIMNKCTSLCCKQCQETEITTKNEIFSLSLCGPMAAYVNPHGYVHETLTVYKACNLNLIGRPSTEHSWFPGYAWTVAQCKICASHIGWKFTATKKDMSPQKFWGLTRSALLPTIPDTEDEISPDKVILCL
Chain of Protein cereblon/DNA polymerase delta subunit 4 (Homo sapiens) (Q9HCU8 whole entry, looked up): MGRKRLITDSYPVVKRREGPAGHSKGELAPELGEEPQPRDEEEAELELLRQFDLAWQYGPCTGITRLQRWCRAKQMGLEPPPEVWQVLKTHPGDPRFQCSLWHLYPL
The target of experiment [8] is Protein cereblon/Transmembrane protease serine 4 (Homo sapiens) (UniProt Q9NRS4+Q96SW2). Description: Protac activity at CRBN/TMPRSS4 in human BxPC-3 cells assessed as TMPRSS4 degradation incubated for 16 hrs by proteomic analysis. The format is cell-based. In short, it runs like this:
as §1

The test system of experiment [9] is BXPC-3. The experiment in a line: Antiproliferative activity against ZFP91 knockdown human BxPC-3 cells assessed as reduction in cell viability incubated for 48 hrs by MTT assay. It counts as functional, cell-based. As to conditions: BXPC-3, 48 h. In short, it runs like this:
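BxPC-3 cells were transfected with ZFP91 siRNA or scrambled control siRNA using Lipofectamine RNAiMAX in Opti-MEM, 5 pmol siRNA per complex. Compound was added together with the siRNA complex.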

Experiment [10] deals with Protein cereblon/Ubiquitin-conjugating enzyme E2 T (Homo sapiens) (UniProt Q96SW2+Q9NPD8). The experiment in a line: Protac activity at CRBN/UBE2T in human BxPC-3 cells assessed as UBE2T degradation incubated for 16 hrs by proteomic analysis. The format is cell-based. In short, it runs like this: as §1
Chain of Protein cereblon/Ubiquitin-conjugating enzyme E2 T (Homo sapiens) (Q96SW2 whole entry, looked up): as the sequence (Q96SW2 whole entry, looked up) above
Chain of Protein cereblon/Ubiquitin-conjugating enzyme E2 T (Homo sapiens) (Q9NPD8 whole entry, looked up): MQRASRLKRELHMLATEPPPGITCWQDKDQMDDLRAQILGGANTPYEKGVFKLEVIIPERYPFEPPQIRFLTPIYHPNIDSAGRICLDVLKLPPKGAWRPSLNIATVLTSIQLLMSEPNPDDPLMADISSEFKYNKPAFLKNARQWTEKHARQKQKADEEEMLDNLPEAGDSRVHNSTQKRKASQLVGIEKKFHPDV
A short description of experiment [11]: Upregulation of RhoB protein levels in human BxPC-3 cells incubated for 16 hrs by proteomic analysis. It counts as functional. In short, it runs like this:
as §1

The target of experiment [12] is Protein cereblon/SOSS complex subunit B1 (Homo sapiens) (UniProt Q96SW2+Q9BQ15). The experiment in a line: Protac activity at CRBN/NABP2 in human BxPC-3 cells assessed as NABP2 degradation incubated for 16 hrs by proteomic analysis. The format is cell-based. In short, it runs like this: as §2
Chain of Protein cereblon/SOSS complex subunit B1 (Homo sapiens) (Q96SW2 whole entry, looked up): as the sequence (Q96SW2 whole entry, looked up) above
Chain of Protein cereblon/SOSS complex subunit B1 (Homo sapiens) (Q9BQ15 whole entry, looked up): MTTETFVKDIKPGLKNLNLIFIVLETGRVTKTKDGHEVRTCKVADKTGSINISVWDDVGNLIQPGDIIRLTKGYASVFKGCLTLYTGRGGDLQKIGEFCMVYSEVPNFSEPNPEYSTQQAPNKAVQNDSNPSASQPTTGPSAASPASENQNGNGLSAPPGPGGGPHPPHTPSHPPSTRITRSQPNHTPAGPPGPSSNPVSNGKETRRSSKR
Experiment [13] in a line: Selectivity index, ratio of IC50 for antiproliferative activity against human HEK293 cell by MTT assay to IC50 for inhibition of IL-6 induced STAT3 transcription in human HEK293 cells. In short, it runs like this:
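HEK-293 cells carrying an SIE-luc2P STAT3 reporter, seeded 10,000/well, stimulated with IL6 at 100 ng/ml for 24 h, then given compound for 24 h; luciferase reagent added and luminescence read after 5 min. A parallel 24 h MTT assay was run in the same cells. Mean ± SD of three independent experiments.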
(In general: Tetrazolium dyes change colour on reduction, which living cells bring about.)

Experiment [14] can be described thus: Upregulation of DNAJB9 protein levels in human BxPC-3 cells incubated for 16 hrs by proteomic analysis. It counts as functional. In short, it runs like this: as §1
A short description of experiment [15]: Upregulation of AFF1 protein levels in human BxPC-3 cells incubated for 16 hrs by proteomic analysis. The format is functional. In short, it runs like this: as §1
In experiment [16] the test system is BXPC-3. The experiment in a line: Antiproliferative activity against human BxPC-3 cells assessed as reduction in cell viability incubated for 3 days by MTT assay. It counts as functional, cell-based. As to conditions: BXPC-3, 72 h.

Molecules are shown by their SMILES.

Chain of Protein cereblon/Anamorsin (Homo sapiens) (Q6FI81 whole entry, looked up): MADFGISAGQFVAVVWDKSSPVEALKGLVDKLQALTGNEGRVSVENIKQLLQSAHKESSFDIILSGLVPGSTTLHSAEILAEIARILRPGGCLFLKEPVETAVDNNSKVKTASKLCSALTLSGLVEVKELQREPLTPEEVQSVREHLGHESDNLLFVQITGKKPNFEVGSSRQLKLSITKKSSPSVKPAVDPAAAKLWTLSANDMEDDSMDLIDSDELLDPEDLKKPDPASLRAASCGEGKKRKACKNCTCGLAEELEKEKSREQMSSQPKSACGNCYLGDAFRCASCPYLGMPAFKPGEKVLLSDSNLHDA
Chain of Protein cereblon/Anamorsin (Homo sapiens) (Q96SW2 whole entry, looked up): as the sequence (Q96SW2 whole entry, looked up) above
Chain of Protein cereblon/Transmembrane protease serine 4 (Homo sapiens) (Q96SW2 whole entry, looked up): as above
Chain of Protein cereblon/Transmembrane protease serine 4 (Homo sapiens) (Q9NRS4 whole entry, looked up): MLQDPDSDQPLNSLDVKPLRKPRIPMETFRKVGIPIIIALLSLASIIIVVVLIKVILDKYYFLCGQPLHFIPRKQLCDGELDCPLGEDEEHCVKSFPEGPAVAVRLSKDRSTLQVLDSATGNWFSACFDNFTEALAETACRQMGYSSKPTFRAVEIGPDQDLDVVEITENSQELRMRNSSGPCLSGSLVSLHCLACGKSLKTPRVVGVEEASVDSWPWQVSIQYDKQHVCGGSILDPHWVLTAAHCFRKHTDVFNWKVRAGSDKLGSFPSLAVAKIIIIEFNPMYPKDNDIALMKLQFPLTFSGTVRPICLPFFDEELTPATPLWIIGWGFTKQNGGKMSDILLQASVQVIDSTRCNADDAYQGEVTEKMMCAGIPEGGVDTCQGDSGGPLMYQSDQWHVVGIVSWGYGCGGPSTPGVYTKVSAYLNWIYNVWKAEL

The IC50 is the midpoint of a concentration-inhibition curve. With `O=C1CCC(N2C(=O)c3cccc(NCCCCCC4CCN(CCNC(=O)c5cc6c(o5)C(=O)c5ccccc5C6=O)CC4)c3C2=O)C(=O)N1` (stereo unspecified), the log2FC in [1] is 0.76; in [2], 0.68; in experiment [3], -0.59; in experiment [4], 1.24; in experiment [5] it was 0.77; in experiment [6] it was 1.04. Besides, the log2FC in experiment [7] was -0.61; in [8], -1.27; in [10], -0.66; in experiment [11], 0.73; in experiment [12] it was -0.78; in experiment [14] it was 1.35. In experiment [15], this molecule yielded a log2FC of 0.67. For the same molecule, the IC50 was determined as 2100 nM in the experiment with BXPC-3 [9] and 800 nM with BXPC-3 [16]. In [13], the “Ratio IC50” value is given as 7.
